A selection: hits, their analogues and other compounds. The true share with any hit is near 5.8%.
Pf Dd2 inh – P. falciparum Dd2 growth inhibition; SYBR Green, 72 h; hits give low values; activity change, % at 10 µM; actives 2.3% (n = 94,000); in the data active means activity change below about -80%
Tcruzi prolif – T. cruzi proliferation inhibition | T. cruzi beta-gal in NIH3T3, GalScreen luminescence, 90 h | inhibition, % at 8.34 µM | actives 5.9% (n = 77,000) | AID 624255;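 active means mean inhibition above about 93%, with at least 55% of replicates each passing it, limit read from the data, passing the limit was not always enough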
KDM4C inh – KDM4C (human) demethylase inhibition. inhibition, % at 12.5 µM. actives 0.15% (n = 96,000). Q9H3R0. GST-KDM4C 2-372, H3K9me3 peptide, LANCE TR-FRET;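 active means mean replicate inhibition above about 25%, with at least 55% of replicates also reaching it, limit read from the data, passing the limit was not always enough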
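System – N-terminal GST-fused human GASC-1 (KDM4C) fragment, residues 2-372 · Input – enzyme final amount 10 nM · Technique – LANCE TR-FRET, Eu antibody, ULight-streptavidin, EDTA, ex 340 nm, em 618/671 nm · Medium – HEPES buffer, pH 7.5, plus ascorbate · Incubation – enzyme reaction 30 min, then detection 60 min, both room temperature · Reagent – H3K9me3 peptide with Fe(II)/2OG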
IDH1 mut inh – inhibitors of human IDH1 R132H. IDH1 R132H reductase, diaphorase/resazurin fluorescence, 60 min. inhibition, % at 10 µM. AID 624101. actives 0.18% (n = 70,000); in the data active means inhibition above about 34%;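 further: 0% = DMSO and 100% = no enzyme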
Target sequence (O75874 whole entry R132H): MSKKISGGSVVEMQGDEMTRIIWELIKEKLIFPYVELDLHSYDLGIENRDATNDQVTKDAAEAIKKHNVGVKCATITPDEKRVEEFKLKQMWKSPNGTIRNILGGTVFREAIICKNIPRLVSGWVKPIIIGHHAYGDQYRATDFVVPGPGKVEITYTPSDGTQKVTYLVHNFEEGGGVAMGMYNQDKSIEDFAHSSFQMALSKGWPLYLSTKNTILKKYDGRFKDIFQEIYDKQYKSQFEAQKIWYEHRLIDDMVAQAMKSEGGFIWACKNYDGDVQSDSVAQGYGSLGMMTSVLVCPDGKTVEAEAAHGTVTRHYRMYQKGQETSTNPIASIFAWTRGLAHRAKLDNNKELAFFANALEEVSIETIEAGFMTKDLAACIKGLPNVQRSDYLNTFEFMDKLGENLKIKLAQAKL
The depositor's hits bear a star; / = no result given; ! = a repeat was not active.

SMILES	Pf Dd2 inh	Tcruzi prolif	KDM4C inh	IDH1 mut inh
COCCNC(=O)C[C@@H]1C[C@H]2c3cc(N(C)C)ccc3O[C@H]2[C@H](CO)O1	-16	/	39*	0
C[C@H](CO)N1C[C@H](C)[C@H](CN(C)Cc2ccc(C(=O)Nc3ccccc3N)cc2)Oc2c(NS(=O)(=O)c3ccccc3)cccc2C1=O	-86*	/	-1	1
CCc1ccccc1N(CC(=O)N1CCC(Cc2ccccc2)CC1)S(C)(=O)=O	/	/	/	-1
COc1ccc(NC(=O)N(C)C[C@@H]2OCCCC[C@H](C)Oc3ccc(NC(=O)Nc4ccc(C(F)(F)F)cc4)cc3C(=O)N([C@@H](C)CO)C[C@@H]2C)cc1	-7	120*	-2	0
COc1cc2c(c(OC)c1OC)c(=O)c1ccccc1n2C	/	/	/	-1
C[C@@H]1CN([C@H](C)CO)C(=O)c2cc(N(C)C)ccc2O[C@@H](C)CCCCO[C@@H]1CN(C)C(=O)C1CCCCC1	21	70	2	-3
O=C(C1CCCC1)N1CC(=O)N2[C@@H](CO)[C@H](c3ccc(C#CCc4ccccc4)cc3)[C@@H]2C1	-93*	/	1	/
COc1ccccc1-c1nnc(SCC(=O)c2ccc(NC(C)=O)cc2)o1	/	/	/	0
COc1ccc2c3c(n(C)c2c1)[C@H](CO)N(C(=O)C1CC1)CC31CCN(C)CC1	-86*	/	-1	/
C[C@@H]1CN([C@@H](C)CO)C(=O)c2ccccc2-c2ccccc2CO[C@H]1CN(C)C(=O)Nc1cccc(C(F)(F)F)c1	-87*	49	0	/
C[C@@H]1CCCCO[C@H](CN(C)C(=O)Nc2ccc3c(c2)OCO3)[C@H](C)CN([C@H](C)CO)C(=O)c2cc(NC(=O)NC3CCCCC3)ccc2O1	-82*	63	0	/
N#Cc1cccc(-c2ccc(C3[C@@H]4CN(C(=O)Nc5ccc(C(F)(F)F)cc5)C[C@H]3N4)cc2)c1 (some centres undefined)	-84*!	/	-4	/
Cc1ccc(S(=O)(=O)N(C)C[C@H]2OCCCC[C@H](C)Oc3ccc(NC(=O)NC4CCCCC4)cc3C(=O)N([C@H](C)CO)C[C@H]2C)cc1	-83*	85	-1	-10
COc1cccc(NC(=O)N2[C@@H](CO)[C@@H](c3ccccc3)[C@@H]2CNC(C)C)c1	-89*	74	3	/
O=C(Nc1cc(F)ccc1F)N1CC(=O)N2[C@H](CO)[C@@H](c3ccc(C#CC4CCCCC4)cc3)[C@@H]2C1	-82*	/	-4	/
C[C@@H]1CN([C@@H](C)CO)S(=O)(=O)c2ccc(-c3ccccc3)cc2O[C@@H]1CN(C)Cc1ccccn1	-5	-21	-2	/
O=C(CCCCCCC(=O)Nc1ccccc1O)N/N=C/c1ccc(S(=O)(=O)O)o1	/	/	/	0
CCn1c(SCC(=O)Nc2cccc(Cl)c2)nnc1-c1ccc(Cl)cc1Cl	/	/	/	0
C[C@H](CO)N1C[C@H](C)[C@H](CN(C)S(=O)(=O)c2cccs2)Oc2ccc(NC(=O)Cc3cn(C)c4ccccc34)cc2C1=O	-86*	88	-1	-1
Cc1ccc(-c2csc3ncnc(SCC(=O)Nc4ccccc4F)c23)cc1	/	/	/	0
C[C@H](CO)N1C[C@H](C)[C@@H](CN(C)C(=O)Nc2cccc3ccccc23)OCCCC[C@H](C)Oc2ccc(NC(=O)Nc3ccccc3)cc2C1=O	12	55	1	1
Cc1cc(OCC(=O)Nc2ccccc2C(=O)N2CCCCC2)c(C)cc1Br	/	/	/	1
C[C@@H]1CN([C@H](C)CO)C(=O)c2cc(NS(=O)(=O)c3ccccc3)ccc2O[C@@H]1CN(C)Cc1ccc(Oc2ccccc2)cc1	18	47	-2	0
Cc1ccc(S(=O)(=O)N(C)C[C@@H]2OCc3ccccc3-c3c(n(C)c4ccccc34)C(=O)N([C@H](C)CO)C[C@@H]2C)cc1	-92*	/	/	/
Cc1ccc(S(=O)(=O)Nc2ccc3c(c2)C(=O)N([C@@H](C)CO)C[C@@H](C)[C@@H](CN(C)C(=O)Nc2ccc(C(F)(F)F)cc2)OCCCC[C@H](C)O3)cc1	-82*	87	1	/
SMILES	Pf Dd2 inh	Tcruzi prolif	KDM4C inh	IDH1 mut inh
C[C@H](CO)N1C[C@H](C)[C@@H](CN(C)Cc2ccc3c(c2)OCO3)Oc2c(NC(=O)CCCCCC(=O)Nc3ccccc3N)cccc2C1=O	-85*	/	1	0
Cc1ccc(S(=O)(=O)N(C)C[C@H]2OCCCC[C@H](C)Oc3ccc(NC(=O)C4CCCCC4)cc3C(=O)N([C@@H](C)CO)C[C@H]2C)cc1	-89*	63	0	/
CCCC#Cc1ccc([C@@H]2[C@H](CO)N3CCCCN(CC4CC4)C[C@@H]23)cc1	-62	70	1	/
CN(C)CC#Cc1cccc(-c2nc(C(=O)N[C@@H]3CCN(Cc4ccccc4)C3)cc3c2[C@H](CCO)N(S(=O)C(C)(C)C)C3)c1 (some centres undefined)	-85*	/	/	/
CCC(=O)N[C@@H]1C=C[C@H](CC(=O)NCC2CCCCC2)O[C@@H]1CO	-11	82	2	-1
C/C=C/c1ccc2c(c1)[C@H]1[C@H](CCN1C(=O)c1ccc3c(c1)OCO3)[C@H](CO)N2	-90*	/	0	/
O=C(C[C@H]1C=C[C@H](NC(=O)Cc2ccccn2)[C@H](CO)O1)NCCc1ccccc1	-92*	/	0	/
CC(C)NC(=O)N1Cc2cc(C(=O)NCC(F)(F)F)nc(-c3cccc(-c4cc5ccccc5o4)c3)c2[C@H]1CCO	-86*	/	-10	/
Cc1noc(C)c1S(=O)(=O)N(C)C[C@@H]1OCc2ccccc2-c2c(n(C)c3ccccc23)C(=O)N([C@@H](C)CO)C[C@H]1C	17	11	0	0
C[C@H](CO)N1C[C@H](C)[C@@H](CN(C)Cc2ccccc2)Oc2ccc(NC(=O)Nc3cccc4ccccc34)cc2CC1=O	-74	69	0	0
O=c1cc(-c2ccc3ccccc3c2)[nH][nH]1	/	/	/	-1
Cc1cc(C(=O)Nc2cccc3c2O[C@@H](CN(C)Cc2ccccc2)[C@@H](C)CN([C@H](C)CO)C3=O)n(C)n1	10	26	2	1
COc1ccc(-c2nn(C)c(=O)c3ccccc23)cc1CNC(=O)c1ccc([N+](=O)[O-])cc1	/	/	/	1
COc1ccc(-n2c(SCC(=O)Nc3cccc(C)c3C)nnc2-c2ccccc2)cc1	/	/	/	0
Cc1noc(C)c1S(=O)(=O)Nc1ccc2c(c1)C(=O)N([C@H](C)CO)C[C@@H](C)[C@@H](CN(C)S(=O)(=O)c1ccc(Cl)cc1)OCCCC[C@H](C)O2	-88*	82	-1	2
COc1cc(NC(=O)COc2ccc(Cl)cc2Cl)c2ncccc2c1	/	/	/	-1
C[C@@H]1CN([C@@H](C)CO)C(=O)c2cc(NC(=O)Nc3cccc4ccccc34)ccc2O[C@@H](C)CCCCO[C@@H]1CN(C)S(=O)(=O)c1ccc(F)cc1	-83*	30	0	-3
CCc1c(C)sc(NC(=O)COc2ccc(Cl)cc2)c1C(N)=O	/	/	/	0
COc1cccc(CN2CC3(CN(CC4CC4)C3)c3c([nH]c4cc(OC)ccc34)[C@@H]2CO)c1	-58	/	-1	/
CCCC#Cc1ccc([C@H]2[C@@H](CO)N3CCCCN(Cc4ccncc4)C[C@H]23)cc1	-71	49	2	/
